Compound activity: PubChem BioAssay, Broad Institute
DENV2 CPE rescue: protects cells from dengue virus 2 cytopathic effect; DENV2-infected cells, cytopathic effect rescue, plate reader; CPE inhibition, % at 9.99 µM; 350,000 compounds, 1.7% hits; in the data active = CPE inhibition above about 20%, passing the limit was not always enough; inconclusive = no clear call, values can overlap the other calls; tested in BHK-21 cells;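 also: 0% = median of neutral control wells and 100% = median of positive control wells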
S100A4 MyoIIA: S100A4-myosin IIA interaction inhibition | P26447 | S100A4/TAMRA-MyoIIA peptide fluorescence polarization | inhibition, % at 10.7 µM | 360,000 compounds, 0.14% hits | AID 652163;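 active = mean inhibition of at least 70% across replicates, with every replicate also reaching that level; inconclusive = mean inhibition reaches 70% but some replicates fall short; inactive = mean inhibition below 70%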
Target sequence (P26447 whole entry, looked up): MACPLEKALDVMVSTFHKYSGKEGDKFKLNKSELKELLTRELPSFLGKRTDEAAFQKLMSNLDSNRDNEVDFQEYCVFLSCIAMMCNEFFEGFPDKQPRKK
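Material: human S100A4 monomer with TAMRA-labelled myosin IIA peptide; buffer or medium: HEPES pH 7.2 with CaCl2, KCl, NaCl, DTT, Triton; compound dosing: one concentration per compound; schedule: 5 min incubation before reading; benchmarks: neutral control DMSO, positive control TFP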
CAL PDZ FP-1: human CAL PDZ-peptide interaction inhibition; AID 504414; 330,000 compounds, 0.02% hits; inhibition, % at 20 µM; Q9HD26; purified CAL PDZ, TMR-peptide fluorescence polarization, 1 h;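 active = highest replicate inhibition of at least 40%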;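 also: plate controls were DMSO neutral control wells for no effect and unlabeled competitor peptide control wells for full effect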
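System: purified tagged CAL PDZ domain construct (CerCALP). Schedule: 1 h incubation at room temperature before polarization reading. Medium: 25 mM sodium phosphate pH 7.4, 150 mM NaCl, TCEP, IgG, Thesit. Read-out: percent inhibition from loss of millipolarization. Measured by: FP readout, S and P plane fluorescence. Probe or stimulus: fluorescent TMR peptide probe.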
CAL PDZ FP-2: blocks peptide binding to the human CAL PDZ domain; Q9HD26; purified CAL PDZ, TMR-peptide fluorescence polarization, 1 h; inhibition, % at 24.9 µM; 300,000 compounds, 0.92% hits;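 active = mean inhibition of at least 30% with at least half of replicates also reaching 30%; inconclusive = no clear call, values can overlap the other calls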;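 also: 0% = DMSO neutral control and 100% = excess unlabeled competitor peptide PRC23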
ERAP1 HTS inh: ERAP1 (human) enzyme inhibition; Q9NZ08; recombinant ERAP1, Leu-AMC fluorescence, 60 min; inhibition, % at 10.7 µM; 340,000 compounds, 0.15% hits;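 active = mean replicate inhibition of at least 30%, or all replicates individually reaching that 30% level; inactive = mean below 30% and not every replicate reaching it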;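 also: 0% = neutral control wells and 100% = L-leucinethiol positive control wells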
SIRT5 block: blocks human SIRT5 desuccinylation of peptide; Q9NXA8; Purified SirT5, succinyl-peptide AMC, trypsin-coupled fluorescence; inhibition, % at 15 µM; 330,000 compounds, 1.1% hits; AID 652115; in the data active = inhibition above about 15%; inconclusive = no clear call, values can overlap the other calls
Target sequence (Q9NXA8 whole entry, looked up): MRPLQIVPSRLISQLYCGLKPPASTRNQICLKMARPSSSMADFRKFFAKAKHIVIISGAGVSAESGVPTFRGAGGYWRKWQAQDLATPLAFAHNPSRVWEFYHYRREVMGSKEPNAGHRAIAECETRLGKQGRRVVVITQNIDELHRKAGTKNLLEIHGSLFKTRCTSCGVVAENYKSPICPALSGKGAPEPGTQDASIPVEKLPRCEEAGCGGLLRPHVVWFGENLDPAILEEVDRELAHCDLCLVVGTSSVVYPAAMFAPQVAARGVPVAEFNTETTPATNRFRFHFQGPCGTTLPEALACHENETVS
* hit, by the source's call; ? = inconclusive; / = no result shown; ! = a repeat was not active. Rows were chosen to be rich in hits. Some 2.9% of all compounds tested hit in one or more screens of this group.

SMILES	DENV2 CPE rescue	S100A4 MyoIIA	CAL PDZ FP-1	CAL PDZ FP-2	ERAP1 HTS inh	SIRT5 block
C=CCn1c(SCC(=O)c2ccc(O)c(O)c2)nnc1-c1ccc(OC)cc1	6	4	-1	3	-5	-2
COC(=O)Cn1c(C(=O)N(C)C)cc2c1C[C@H]1CN(C(=O)c3ccccc3)[C@@](Cc3ccc(F)cc3)(C(=O)OC)[C@@H]21	63*	-2	/	/	/	/
Cc1ncc(CN2CCN(C3CCCC3)C(CCO)C2)s1 (centres undefined)	2	-3	0	82*	-3	0
Cc1ccc([C@@H]2[C@@H]3C(=O)N(c4ccccc4)C(=O)[C@@H]3[C@]3(C)C(=O)N(Cc4ccccc4)CC(=O)N23)o1	-17	-9	0	-4	1	-6
O=C(NCc1ccc(Cl)nc1)c1ccc2sc([C@@H]3O[C@H](CO)[C@H](O)[C@H](O)[C@H]3O)nc2c1	-9	3	/	/	-2	17*
O=C(Nc1ccc(N2CCOCC2)cc1)c1ccncc1	/	/	0	-2	/	/
CC(C)NC(=O)N(C)C[C@H]1Oc2ccc(NS(=O)(=O)c3ccccc3)cc2C(=O)N([C@@H](C)CO)C[C@@H]1C	2	-14	/	/	-3	2
C[C@@H]1CCCCO[C@@H](CN(C)C(=O)CCC(F)(F)F)[C@@H](C)CN([C@H](C)CO)C(=O)c2cc(NC(=O)Nc3ccc4c(c3)OCO4)ccc2O1	42*	11	/	/	0	2
COCC(=O)Nc1ccc2c(c1)C(=O)N(C)C[C@@H](OC)[C@H](C)CN(C(=O)c1ccccn1)[C@H](C)CO2	-5	4	/	/	4	5
Cc1ccc(Cc2c(-c3ccccc3)nc3ccc(Br)cn23)cc1	-1	0	/	/	1	-14
CCCN(CC(=O)Nc1ccccc1OC)C(=O)CSC(=S)N1CCCC1	1	0	0	60*	2	-2
CC=Cc1ccc2n(c1=O)C[C@@H]1[C@@H](CO)[C@H](C(=O)NCc3ccccn3)[C@H]2N1CCC (mixture of isomers)	-4	26	/	/	0	0
C[C@@H]1CN([C@@H](C)CO)C(=O)c2cccc(NC(=O)CCCCCC(=O)Nc3ccccc3N)c2O[C@@H]1CN(C)S(C)(=O)=O	-14	-3	/	/	5	10
CN(C[C@@H]1[C@@H](c2ccccc2)[C@H](CO)N1C(=O)C1CC1)C(=O)c1ccccn1	54*	/	/	/	/	/
CC1(C)CC(=O)N(c2cccc(Cl)c2)C(=O)C1	0	-1	0	-5	0	5
[N-]=[N+]=NCc1ccccc1C[C@]1(C(N)=O)N=C(c2ccc(OCCCO)cc2)O[C@H]1c1ccccc1	25*	2	/	/	1	3
O=C(NC1CC1)C1CCN(C2CCN(C(=O)CC3=CCCCC3)CC2)CC1	2	-5	-2	-3	1	29*
C[C@H]1CN([C@@H](C)CO)C(=O)c2cc(NC(=O)Nc3cccc4ccccc34)ccc2O[C@@H]1CN(C)CC1CCCCC1	-5	4	/	/	1	-4
CC1CC(C)CN(C(=O)COC(=O)c2nccnc2N)C1 (centres undefined)	45*	-4	0	/	-21	-32
Cc1cccc(N(C(=O)Cn2nnc(-c3ccccc3F)n2)C(C(=O)NC(C)(C)C)c2ccncc2)c1 (centres undefined)	5	1	0	-2	0	-3
CCC(=O)Nc1ccc2c(c1)OC[C@H](C)N(C(=O)c1ccccn1)C[C@@H](C)[C@@H](OC)CN(C)C2=O	-8	4	/	/	-1	1
CC(C)NC(=O)N1CC2(C1)[C@@H](c1ccccc1)[C@H](CO)N2C(=O)C1CCCCC1	2	-4	/	/	-5	1
C[C@@H]1CN([C@H](C)CO)C(=O)Cc2cc(NS(=O)(=O)c3ccc(Cl)cc3)ccc2O[C@H]1CN(C)Cc1ccc(C(=O)Nc2ccccc2N)cc1	71*	-3	/	/	0	3
O=C(C1CCOCC1)N1CC2(C1)[C@H](c1ccccc1)[C@@H](CO)N2Cc1ccc(Cl)cc1	29*	2	/	/	0	1
COc1cc(/C=C(\C#N)C(=O)NCc2ccccc2)ccc1OCc1ccc(C(=O)O)cc1	/	-1	-2	-1	/	0
SMILES	DENV2 CPE rescue	S100A4 MyoIIA	CAL PDZ FP-1	CAL PDZ FP-2	ERAP1 HTS inh	SIRT5 block
C[C@H](CO)N1C[C@H](C)[C@@H](CN(C)C(=O)Nc2ccc(F)cc2)Oc2ncc(-c3ccc(F)cc3)cc2C1=O	24*!	-3	/	/	-1	-3
C[C@@H]1CCCCO[C@H](CN(C)S(C)(=O)=O)[C@H](C)CN([C@@H](C)CO)C(=O)c2cc(NC(=O)Nc3ccc4c(c3)OCO4)ccc2O1	-2	-5	/	/	-3	5
C[C@H](NC(=O)C[C@@H]1C[C@@H]2c3cc(NC(=O)C4CCOCC4)ccc3O[C@@H]2[C@@H](CO)O1)c1ccccc1	2	-18	/	/	-3	-2
CCOC(=O)c1ccc(S(=O)(=O)NC2CCC(C)CC2)cc1 (centres undefined)	-1	17	0	-1	-2	21*
C[C@@H]1CN([C@H](C)CO)C(=O)c2cc(NC(=O)C3CCCCC3)ccc2O[C@@H]1CN(C)C(=O)Nc1cccc2ccccc12	3	-1	/	/	-3	4
COc1ccc(CNC(=O)C[C@@H]2CC[C@H](NC(=O)Nc3ccc4c(c3)OCO4)[C@@H](CO)O2)cc1	9	-106	/	/	1	1
COc1ccc(S(=O)(=O)Nc2ccc3c(c2)C(=O)N([C@H](C)CO)C[C@@H](C)[C@H](CN(C)S(=O)(=O)c2ccc(F)cc2)O3)cc1	25*	-5	/	/	0	3
O=C(C[C@@H]1CC[C@H](NC(=O)c2ccc3c(c2)OCO3)[C@@H](CO)O1)NCc1ccc(Cl)cc1	4	8	/	/	-2	1
C[C@@H]1CN([C@H](C)CO)C(=O)c2cc(NC(=O)NC3CCCCC3)ccc2O[C@@H]1CN(C)Cc1ccncc1	30*	-3	/	/	-2	-2
CCN(C(=O)c1cc2c(=O)n3cccc(C)c3nc2n1CCCOC)C1CCCCC1	-3	0	-2	0	50*	-1
COC(=O)c1ccc2nc(C3CCCCC3)c(Cc3ccccc3OC)n2c1	20*	-1	/	/	-2	-3
C[C@H](CO)N1C[C@H](C)[C@@H](CN(C)Cc2ccccc2)Oc2c(NS(=O)(=O)c3cn(C)cn3)cccc2C1=O	30*!	-2	-1	2	0	-7
COc1ccc(C=O)c2[nH]c3c(Cl)ncnc3c12	-3	6	-1	-7	1	17*
COCCCNC(=O)CN1C(=O)/C(=C\c2ccc(C)cc2)Sc2ccccc21	/	/	-3	-3	/	/
O=C(C[C@@H]1CC[C@H](NC(=O)c2cccc(F)c2)[C@H](CO)O1)NCc1ccc(Oc2ccccc2)cc1	-14	-4	/	/	1	-2
O=c1c(Br)c(Br)cnn1-c1ccccc1	/	3	-1	32*	-3	13
Cc1cccc(S(=O)(=O)N2C[C@H](O)COC[C@@H]3O[C@@H](CC(=O)N4CCN(C)CC4)CC[C@H]32)c1	-3	-25	/	/	1	-3
COCCN(C(=O)c1ccco1)c1nnc(-c2ccc(F)cc2)s1	5	2	-2	40*	1	-1
C[C@H]1CN=C(Nc2ccccc2)N1CC1CCCCCC1	20	-1	0	-1	-1	-5
COc1ccc(CNC(=O)C[C@H]2C=C[C@@H](NC(=O)c3ccc4c(c3)OCO4)[C@H](CO)O2)cc1	?	1	/	/	0	0
